Assay results from article PMC9116722 (Cancer chemotherapy and pharmacology, 2022).

Experiment: Non-compartmental pharmacokinetics
Format: in vivo, human
In short: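 Patients took oral drug twice daily, continuously, at 50–500 mg BID. Plasma parent drug and active metabolite M8 were measured by a validated assay. Parameters were derived non-compartmentally on day 1 and reported as geometric mean (SD). Accumulation indices for Cmax and AUC0–8 were compared with theoretical values from D1 half-lives. Dose proportionality was tested on day-1 Cmax and AUC0-inf (95% CI of coefficient including 1).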

[1] = geometric mean (standard deviation)

## C[C@]1(c2nc3c(C(N)=O)cccc3[nH]2)CCCN1 [veliparib]
50-500 mg BID
  PK dose dependence: linear with dose
Calculated from D1 half-lives, geometric mean (SD)
  theoretical accumulation index: 1.34 (1.12)
[1]
  accumulation index for AUC0–8: 1.30 (1.29)
  accumulation index for Cmax: 1.24 (1.37)
human, in vivo, oral
  Vd/F: 123 L
non-compartmental, current study
  Cl/F: 15.9 (1.40) L/h
